T cruzi inh – T. cruzi replication inhibition | AID 1885 | inhibition, % (concentration not given with the values) | T. cruzi beta-gal in NIH3T3, luminescence, 90 h | 300,000 compounds, 1.4% hits;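 active = mean inhibition across valid replicates above about 55%, limit read from the data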;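 also: signal also drops with host cell toxicity which is not excluded here; higher percent means less beta-gal luminescence so fewer parasites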
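compound dosing = single 50 nL compound addition per well in DMSO | material = NIH/3T3 host cells with β-galactosidase reporter T. cruzi | input = 5,000 host fibroblasts per well | timing = ≥90 h infection period, 3 h prior cell attachment | read-out basis = percent inhibition of parasite-derived β-gal signal | detection = GalScreen β-gal luminescence, detergent lysis, 60 min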
CSC inhib – blocks cancer stem cells | cancer stem cell-like cells viability, luminescence | inhibition, % at 7.5 µM | 300,000 compounds, 1.1% hits; in the data active = inhibition above about 75%; tested in HMLE shEcad cells
GRIN3A LBD mod – NR3A (human) ligand-binding domain modulation | AID 1259313 | 340,000 compounds, 2.5% hits | Tm shift relative to glycine control, % at 25 µM | NR3A LBD differential scanning fluorimetry, Tm shift; 0% = protein alone, 100% = glycine-bound protein;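 active = melting temperature shift of at least 10% of the positive control shift, at one fixed dose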
PREPL inhibitor – inhibits the human prolyl oligopeptidase-like enzyme | Q4J6C6 | recombinant PREPL, fluorescence polarization activity-based probe | inhibition, % at 5.96 µM | 320,000 compounds, 0.68% hits; in the data active = inhibition above about 43%
Target sequence (Q4J6C6 whole entry, looked up): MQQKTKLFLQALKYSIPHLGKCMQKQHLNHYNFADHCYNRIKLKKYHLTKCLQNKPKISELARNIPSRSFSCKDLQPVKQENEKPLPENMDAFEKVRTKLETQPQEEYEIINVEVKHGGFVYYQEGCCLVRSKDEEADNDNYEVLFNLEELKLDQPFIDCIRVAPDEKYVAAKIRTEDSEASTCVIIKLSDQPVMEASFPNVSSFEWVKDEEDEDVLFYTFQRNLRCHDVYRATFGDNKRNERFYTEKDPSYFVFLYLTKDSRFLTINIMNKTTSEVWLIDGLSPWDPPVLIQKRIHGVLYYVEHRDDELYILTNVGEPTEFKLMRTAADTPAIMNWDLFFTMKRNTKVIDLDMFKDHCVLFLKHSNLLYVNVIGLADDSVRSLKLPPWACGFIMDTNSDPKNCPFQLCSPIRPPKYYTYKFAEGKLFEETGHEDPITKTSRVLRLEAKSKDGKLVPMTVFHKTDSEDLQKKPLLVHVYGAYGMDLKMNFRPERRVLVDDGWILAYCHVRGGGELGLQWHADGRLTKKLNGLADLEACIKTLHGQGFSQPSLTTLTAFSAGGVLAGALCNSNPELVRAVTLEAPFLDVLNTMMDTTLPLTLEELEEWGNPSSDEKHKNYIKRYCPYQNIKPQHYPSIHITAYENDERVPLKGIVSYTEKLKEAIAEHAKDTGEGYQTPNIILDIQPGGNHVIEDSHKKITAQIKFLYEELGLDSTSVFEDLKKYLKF
CHOP inh – blocks CHOP induction under ER stress; CHO-K1 CHOP-promoter luciferase, tunicamycin-induced, 15-18 h; inhibition, % at 10 µM; 220,000 compounds, 3.8% hits; AID 2732;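 active = compounds that reduced the stress-induced luciferase reporter signal by more than about 70% of percent inhibition, limit read from the data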
Beta cell apopt – beta cell apoptosis inhibition. 300,000 compounds, 0.8% hits. protection from apoptosis, % (no concentration beside the values). AID 435005. INS-1E cytokine-induced death, ATP luminescence, 48 h; percent of positive-control rescue, neutral wells zero;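 active = Every replicate reaches about 75%, or at least half do and their mean reaches it too, limit read from the data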;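 also: higher means more ATP so stronger rescue from cytokine killing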
Of the large screens only hits and unclear results are named; the others gave an inactive call. Shown are actives, neighbours in structure and some others; about 6.7% of the full set was active somewhere.

Cc1ccc2c(c1)C1CN(C)CCC1N2C(=O)COc1ccc(N(C)C(=O)C(C)(C)C)cc1 (centres undefined)	none
O=C(N/N=C/c1sc(N2CCOCC2)nc1-c1ccccc1)c1ccccc1F	none
O=C(COC(=O)CCC1CCCCC1)Nc1ccc(OC(F)F)cc1	none
O=C(N/N=C/c1ccc[nH]1)c1sc2ccccc2c1Cl	T cruzi inh 69, CSC inhib 93
COc1ccccc1C=NNc1ccc([N+](=O)[O-])cn1	none (no result: T cruzi inh, CSC inhib, PREPL inhibitor, CHOP inh, Beta cell apopt)
O=C(CC1SC(=O)N(c2ccccc2)C1=O)Nc1ccc(Cl)cc1 (centres undefined)	GRIN3A LBD mod 22
CNC(=O)c1[nH]nc2c1CCc1ccccc1-2	none (no result: CHOP inh)
Cc1ccc(CNc2ccc(N3CCOCC3)cc2)s1	none
CCN(CC)c1nc(Nc2ccc(Cl)cc2)nc(OCC#N)n1	CHOP inh 93
Cc1[nH]nc(N2CCCCC2)c1[N+](=O)[O-]	none
N=C1/C(=C\c2ccc(OCc3ccccc3)cc2)C(=O)N=C2SC(N3CCCC3)=NN12	none (no result: T cruzi inh, CSC inhib, GRIN3A LBD mod, PREPL inhibitor, Beta cell apopt)
Cc1csc(=O)n1CCC(=O)OCC(=O)c1c(N)n(CC(C)C)c(=O)n(C)c1=O	none (no result: CHOP inh)
O=[N+]([O-])c1cc(S(=O)(=O)Nc2ccccc2)ccc1NCc1ccccc1	CHOP inh 92.5 (no result: CSC inhib, Beta cell apopt)
COc1ccc([C@H]2/C=C\CN(C(=O)C3CC3)[C@@H](C)C(=O)N2Cc2ccc(F)cc2)cc1	none (no result: CHOP inh)
COc1ccc(N2CCN(CCNC(=O)c3ccc4c(c3)[nH]c(=S)n3c5ccccc5nc43)CC2)cc1	T cruzi inh inconclusive
O=C(N/N=C/C=C\c1ccccc1[N+](=O)[O-])c1cc(-c2ccccc2)nc2ccccc12	GRIN3A LBD mod 10.5
COCCNC(=O)CCC1CCN(Cc2cccc(Oc3ccccc3)c2)CC1	none (no result: CHOP inh)
COC(=O)c1sccc1NC(=O)c1ccc(Br)o1	CHOP inh 87.7
N#Cc1nc(-c2ccc(F)cc2)oc1NCc1cccc2c1OCO2	CHOP inh 84.1
CCN(CC)c1ccc(N2C(=NC(=O)C3CC3)SC3CS(=O)(=O)CC32)cc1 (centres undefined)	none (no result: CHOP inh)
Oc1ccc(/C=N/N2CCN(C3c4ccccc4-c4ccccc43)CC2)cc1O	CHOP inh 91
Cc1ccc(/C(N)=N/OC(=O)c2ccc(C)cc2Cl)cc1	GRIN3A LBD mod 196.8
Cc1ccc(-c2nnc(-c3cccc(NC(=O)c4cccs4)c3)o2)cc1	GRIN3A LBD mod 20
O=C(N/N=C/c1ccco1)c1cc(-c2cccc(Br)c2)nc2ccccc12	GRIN3A LBD mod 11.8
CC1CCN(C(=O)c2nc[nH]c2C(=O)N2CCC(C)CC2)CC1	none (no result: T cruzi inh, CHOP inh)
Cc1cc(NC(=O)c2ccc3c(c2)OCCO3)ccc1NC(=O)c1cc2ccccc2o1	GRIN3A LBD mod 14.7
CC(C)C(c1nnnn1Cc1ccccc1)N1CCN(Cc2ccco2)CC1 (centres undefined)	none (no result: Beta cell apopt)
CCN(CC)CCNc1ncnc2c1sc1nc(N3CCOCC3)c3c(c12)CC(C)(C)SC3	CSC inhib inconclusive, Beta cell apopt 103
CN(C(=O)COC(=O)CCC(=O)c1ccc(F)cc1)C1CCCCC1	none (no result: T cruzi inh, CHOP inh)
N#CC1=C(SCC(N)=O)NC2=C(C(=O)c3ccccc32)C1c1ccc(Cl)cc1 (centres undefined)	GRIN3A LBD mod 18.0
CC(=O)Nc1sc2c(c1C(N)=O)CCCC2	none
Cc1ccc(/C=N/c2sc3c(c2C#N)CCC3)s1	none
CCOC(=O)C1CCN(C(=O)Cn2ncc3c([nH]c4ccccc43)c2=O)CC1	GRIN3A LBD mod 13 (no result: CHOP inh, Beta cell apopt)
Cc1ccc(NC(=O)Nc2ccon2)cc1	none (no result: CSC inhib, PREPL inhibitor, CHOP inh, Beta cell apopt)
O=C1CSc2cc(Cl)ccc2N1	none (no result: T cruzi inh, CSC inhib, PREPL inhibitor, CHOP inh, Beta cell apopt)
O=C(NNC(=O)c1cc(OCC(F)(F)F)ccc1OCC(F)(F)F)c1ccc(Cl)c(Cl)c1	CHOP inh 82
Cc1ccccc1OCCCN1C(=O)C(=O)c2cccc(C)c21	CHOP inh 107
OCCN1CCN(C2CCC(c3ccc(F)cc3)c3ccc(F)cc32)CC1 (centres undefined)	CSC inhib 83 (no result: CHOP inh)
COc1ccc(S(=O)(=O)N2CCCCCC2)cc1C(=O)Nc1ccc(C(=O)N(C)C)cc1	none (no result: T cruzi inh, CSC inhib, PREPL inhibitor, CHOP inh, Beta cell apopt)
CC(C)(C)NC(=O)CN(C(=O)CN1C(=O)C(=O)c2ccccc21)C(C)(C)C	none
O=C1C=C(c2ccc3ccccc3c2)C[C@@H](c2ccc(Cl)cc2)C1	none (no result: T cruzi inh, CHOP inh)
Cc1ccc(C(=O)OCC(=O)c2c(N)n(C)c(=O)n(C)c2=O)cc1S(=O)(=O)N1CCCCC1	GRIN3A LBD mod 10
Cc1ccc(C(C)C)cc1OCC(=O)Nc1ccc(N2CCCCC2)cc1	T cruzi inh 63 (no result: CHOP inh)
Cc1ccccc1C(=O)N1CCC(C(=O)Nc2ccc(S(=O)(=O)N3C(C)CCCC3C)cc2)CC1 (centres undefined)	none (no result: T cruzi inh, CSC inhib, PREPL inhibitor, CHOP inh, Beta cell apopt)
COc1ccc(S(=O)(=O)N[C@@H](C)C(=O)OCC(=O)Nc2cc3oc4ccccc4c3cc2OC)cc1	GRIN3A LBD mod 25
COc1ccc(C(=O)Nc2c(-c3cccs3)c(=O)c3ccccc3n2C)cc1	none
Cc1cccc(OCC(=O)Nc2ccccc2N2CCCC2)c1C	CSC inhib 80 (no result: CHOP inh)
Cc1cccc(NC(=O)C2C3CCC4C(CCC32)C4(Cl)Cl)c1 (centres undefined)	GRIN3A LBD mod 12.7, CHOP inh 76.0
Cc1[nH]c2c(Cl)cccc2c(=O)c1CN1CCCCCC1	T cruzi inh 57 (no result: CHOP inh)
N#CC1(NC(=O)COC(=O)c2ccccc2SCC(=O)N2CCCC2)CCCCC1	GRIN3A LBD mod 13 (no result: CHOP inh)
COc1cc(C(=S)N2CCCC2)ccc1OCc1ccccc1	none (no result: CHOP inh)
CC(C)N(C(=O)[C@H]1C[C@H](CC(=O)NCCC2=CCCCC2)C(=O)N2CCc3c([nH]c4ccc(Cl)cc34)[C@]12C)C(C)C	none (no result: T cruzi inh, CSC inhib, PREPL inhibitor, CHOP inh, Beta cell apopt)
Oc1ccc2c(c1)oc1cc(O)ccc12	GRIN3A LBD mod 18.4
Cc1ccc([N+](=O)[O-])cc1-c1ccc(/C=N\n2nnnc2N)o1	CHOP inh 90
CC(C)(C)NC(=O)C1CCC(CNS(=O)(=O)c2cccc3nsnc23)CC1 (centres undefined)	GRIN3A LBD mod 10 (no result: CHOP inh)
Cc1snc(SCC(=O)c2ccc(Cl)cc2)c1C#N	none
Cc1ccc(C(=O)N(C)c2ccc(OCC(=O)N3c4ccc(C)cc4C4CN(C)CCC43)cc2)cc1 (centres undefined)	T cruzi inh 67.6
COc1cc(CN2CCCC(C(=O)Nc3cccc(-n4cccn4)c3)C2)ccc1F (centres undefined)	T cruzi inh 60.9 (no result: CHOP inh)
Cc1c2cnn(CC(=O)Nc3c(F)c(F)cc(F)c3F)c(=O)c2c(C)n1Cc1ccc(F)cc1	CHOP inh 78.6 (no result: GRIN3A LBD mod)
COc1ccc(C(=O)c2c(C)oc3ccc(O)c(CN4CCOCC4)c23)cc1	none
CCC(C)NC(=O)c1cn(-c2cccc(OC)c2)c(=O)c2ccccc12 (centres undefined)	none (no result: CHOP inh)
Cc1ccc(-c2csc(NC(=S)NC(=O)c3ccco3)n2)cc1	GRIN3A LBD mod 20
C/C(=N\Nc1ccc(S(N)(=O)=O)cc1[N+](=O)[O-])c1ccc2c(c1)OCO2	none (no result: CSC inhib, PREPL inhibitor, Beta cell apopt)
Cc1nn(CCc2nn[nH]n2)c2nc(-c3ccc(C4CCCCC4)cc3)cc(C(F)(F)F)c12	CSC inhib 110.4, CHOP inh 106.4
CCc1ccc(Nc2n[n+](-c3ccccc3)c(-c3c(Cl)cccc3Cl)s2)cc1	T cruzi inh 59, CSC inhib 109, Beta cell apopt 108 (no result: CHOP inh)
